According to ChEMBL document CHEMBL1240409, “Design, synthesis and evaluation of (E)-alpha-benzylthio chalcones as novel inhibitors of BCR-ABL kinase” (Bioorg Med Chem, 2010):

How the values were obtained:
K562 = assay: Growth inhibition of human K562 cells expressing p210Bcr/Abl after 96 hrs by trypan blue exclusion assay; format: functional, cell-based; conditions: K562, 96 h
In short: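 K562 cells were kept in RPMI with 10% FBS and penicillin–streptomycin at 37 °C under 5% CO2. Cells were seeded at 1 × 10^5 cells/mL with a range of compound concentrations, using DMSO as the negative control. After 96 h, viability was counted by Trypan blue exclusion and expressed as percent of DMSO control to derive GI50.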

DU-145 = assay: Growth inhibition of human DU145 cells after 96 hrs by trypan blue exclusion assay; format: functional; conditions: DU-145, 96 h

Structure (SMILES) | GI50 (K562) [µM] | GI50 (DU-145) [µM]
COc1ccc(/C=C(\C(=O)c2ccc(Cl)cc2)S(=O)(=O)c2ccc(Br)cc2)cc1 | 10 | 10
O=C(/C(=C\c1c(O)cc(O)cc1O)S(=O)(=O)c1ccccc1Br)c1ccc(Br)cc1 | 50 | 50
Cc1ccc(S(=O)(=O)/C(=C/c2ccc(O)c([N+](=O)[O-])c2)C(=O)c2ccc(Cl)cc2)cc1 | 25 | 25
COc1ccc(/C=C(/Sc2ccccc2Cl)C(=O)c2ccc(Cl)cc2)c(OC)c1OC | 1 | 10
COc1ccc(S(=O)(=O)/C(=C/c2ccc(Cl)cc2Cl)C(=O)c2ccc(Br)cc2)cc1 | 20 | 20
O=C(/C(=C\c1ccc(F)cc1F)S(=O)(=O)c1ccc(Cl)cc1)c1ccc(Br)cc1 | 25 | 25
O=C(C(=Cc1ccc(Br)cc1)S(=O)(=O)Cc1ccccc1Cl)c1ccc(Cl)cc1 | 1 | 1
Cc1ccc(S(=O)(=O)/C(=C/c2ccc(F)cc2F)C(=O)c2ccc(Br)cc2)cc1 | > 100 | > 100
Cc1ccc(CS/C(=C/c2ccc(O)cc2)C(=O)c2ccc(Cl)cc2)cc1 | 1 | 10
O=C(/C(=C\c1ccc(OCc2ccccc2)cc1)SCc1ccc(Cl)cc1)c1ccc(Cl)cc1 | 10 | 1
O=C(/C(=C\c1ccc(Cl)cc1)SCc1ccc(Cl)cc1)c1ccc(Br)cc1 | 1 | 10
Cc1ccc(S/C(=C/c2c[nH]c3ccc(Cl)cc23)C(=O)c2ccc(Br)cc2)cc1 | 1 | 1
Cc1ccsc1/C=C(\C(=O)c1ccc([N+](=O)[O-])cc1)S(=O)(=O)Cc1ccc(Cl)cc1 | 1 | 1
CCOc1ccc(/C=C(\C(=O)c2ccc(Cl)cc2)S(=O)(=O)Cc2ccccc2Cl)cc1OC | 1 | 10
COc1ccccc1/C=C(/SCc1ccc(C)cc1)C(=O)c1ccc(Cl)cc1 | 10 | 10
Cc1ccc(/C=C(/SCc2ccc(F)cc2)C(=O)c2ccc(Cl)cc2)s1 | > 100 | > 100
Nc1ccc(/C=C(/SCc2ccc(F)cc2)C(=O)c2ccc(C(=O)O)cc2)cc1[N+](=O)[O-] | 10 | 10
CN(C)c1ccc(/C=C(/SCc2ccc(Br)cc2)C(=O)c2ccc(C(=O)O)cc2)cc1 | 50 | 50
Cc1ccc(S/C(=C/c2ccc[nH]2)C(=O)c2ccc(Cl)cc2)cc1 | 10 | 10
O=C(/C(=C\c1ccc(O)cc1)SCc1ccc(Cl)cc1)c1ccc(Br)cc1 | 1 | 10
Cc1ccc(CS/C(=C/c2ccc(Cl)cc2)C(=O)c2ccc(Cl)cc2)cc1 | 1 | 10
O=C(/C(=C\c1ccc(Br)cc1)S(=O)(=O)c1ccccc1Br)c1ccc(Br)cc1 | 1 | 1
O=C(/C(=C\c1ccc(Br)cc1)SCc1ccc(F)cc1)c1ccc(Br)cc1 | 1 | 25
O=C(/C(=C\c1ccc(O)c([N+](=O)[O-])c1)Sc1ccc(Br)cc1)c1c(F)c(F)c(F)c(F)c1F | 1 | 1
Cc1ccc(S/C(=C/c2ccc(Oc3ccccc3)cc2)C(=O)c2ccc(Cl)cc2)cc1 | 10 | 10

Structure (SMILES) | GI50 (K562) [µM] | GI50 (DU-145) [µM]
O=C(/C(=C\c1c(O)cc(O)cc1O)S(=O)(=O)c1ccccc1Br)c1ccc(Cl)cc1 | 50 | 50
Cc1ccc(S(=O)(=O)/C(=C/c2c(O)cc(O)cc2O)C(=O)c2ccc(Br)cc2)cc1 | > 100 | > 100
CN1CCN(c2ccc(/C=C(/SCc3ccc(Br)cc3)C(=O)c3ccc(C(=O)O)cc3)cc2[N+](=O)[O-])CC1 | 1 | 10
CCOc1cc(/C=C(\C(=O)c2ccc(Cl)cc2)S(=O)(=O)Cc2ccc(Cl)cc2)ccc1O | 10 | 10
O=C(/C(=C\c1ccc(Br)cc1)S(=O)(=O)c1ccc(Br)cc1)c1ccccc1O | 10 | > 100
Cc1ccc(S(=O)(=O)/C(=C/c2cc(C)cc(C)c2)C(=O)c2ccc(Cl)cc2)cc1 | 1 | 1
O=C(/C(=C\c1ccc(-c2ccccc2)s1)SCc1ccc(F)cc1)c1ccc(Br)cc1 | 50 | > 100
O=C(/C(=C\c1c[nH]c2ccccc12)S(=O)(=O)Cc1ccc(F)cc1)c1ccc(Cl)cc1 | 50 | 50
O=C(/C(=C\c1ccc(O)c([N+](=O)[O-])c1)S(=O)(=O)c1ccc(I)cc1)c1ccc(I)cc1 | 25 | 25
O=C(/C(=C\c1ccc(F)c([N+](=O)[O-])c1)SCc1ccc(Br)cc1)c1ccc(Cl)c([N+](=O)[O-])c1 | > 100 | > 100
COc1ccc(/C=C(\C(=O)c2ccc(Br)cc2)S(=O)(=O)c2ccc(Br)cc2)c(F)c1 | 1 | 10
Cc1ccc(S/C(=C/c2cnc3ccccc3c2)C(=O)c2ccc(Cl)cc2)cc1 | > 100 | > 100
Cc1ccc(C)c(/C=C(/Sc2ccc(Br)cc2)C(=O)c2ccc(Cl)cc2)c1 | 10 | 10
Cc1ccc(CS(=O)(=O)/C(=C/c2sccc2C)C(=O)c2ccc(Cl)cc2)cc1 | 25 | 25
CSc1ccc(/C=C(\C(=O)c2ccc(Br)cc2)S(=O)(=O)Cc2ccc(F)cc2)cc1 | > 100 | 50
O=C(/C(=C\c1ccc(Cl)cc1Cl)Sc1ccc(Br)cc1)c1ccc(Br)cc1 | 1 | 1
O=C(/C(=C\c1ccc(O)c([N+](=O)[O-])c1)SCc1ccc(Br)cc1)c1ccc(Br)cc1 | 10 | 10
Cc1ccc(CS/C(=C/c2ccc(N(C)C)cc2)C(=O)c2ccc(Cl)cc2)cc1 | 15 | > 100
COc1ccc(C(=O)/C(=C\c2ccc(Cl)cc2)Sc2ccc(F)cc2)cc1 | > 100 | > 100
COc1cc(OC)c(/C=C(/Sc2ccc(C)cc2)C(=O)c2ccc(Br)cc2)c(OC)c1 | 50 | > 100
O=C(/C(=C\c1ccc(O)cc1O)Sc1ccccc1Br)c1ccc(Cl)cc1 | 50 | 50
COc1ccccc1/C=C(\C(=O)c1ccc(Cl)cc1)S(=O)(=O)c1ccc(Br)cc1 | 10 | 10
CN(C)c1ccc(/C=C(/SCc2ccc(Cl)cc2)C(=O)c2ccc([N+](=O)[O-])cc2)cc1 | 50 | > 100
COc1ccc(/C=C(\C(=O)c2ccc(Cl)cc2)S(=O)(=O)c2ccc(Br)cc2)cc1O | 10 | 10
O=C(/C(=C\c1ccc([N+](=O)[O-])c(O)c1)SCc1ccc(Br)cc1)c1ccc(C(F)(F)F)cc1 | 1 | 1

Structure (SMILES) | GI50 (K562) [µM] | GI50 (DU-145) [µM]
Cc1ccc(CS/C(=C/c2c(O)cc(O)cc2O)C(=O)c2ccc(Cl)cc2)cc1 | 50 | 50
Cc1ccc(S/C(=C/c2ccc(-c3ccccc3)cc2)C(=O)c2ccc(Cl)cc2)cc1 | 25 | 50
CN(C)c1ccc(/C=C(\C(=O)c2ccc(Br)cc2)S(=O)(=O)Cc2ccc(F)cc2)cc1 | 50 | 50
Cc1ccc(CS/C(=C/c2ccc(Cl)c([N+](=O)[O-])c2)C(=O)c2ccc(C(=O)O)cc2)cc1 | 1 | 1
Cc1ccsc1/C=C(/SCc1ccc(Cl)cc1)C(=O)c1ccc([N+](=O)[O-])cc1 | > 100 | > 100
O=C(/C(=C\c1ccc(O)cc1O)Sc1ccccc1Br)c1ccc(Br)cc1 | 50 | 50
COc1ccc(/C=C(\C(=O)c2ccc(Br)cc2)S(=O)(=O)c2ccc(C)cc2)cc1 | 1 | 1
Cc1cc(F)ccc1/C=C(/SCc1ccc(F)cc1)C(=O)c1ccc(Br)cc1 | 10 | 10
COc1ccc(C(=O)/C(=C\c2ccc(Br)cc2)S(=O)(=O)c2ccc(F)cc2)cc1 | 1 | 1
COc1ccc(/C=C(/SCc2ccc(F)cc2)C(=O)c2ccc(Br)cc2)cc1O | 1 | 1
Cc1ccc(/C=C(\C(=O)c2ccc([N+](=O)[O-])cc2)S(=O)(=O)Cc2ccc(Cl)cc2)s1 | 10 | 25
Nc1c(Br)cc(Br)cc1/C=C(\C(=O)c1ccc(Br)cc1)S(=O)(=O)c1ccc(Br)cc1 | 25 | 25
O=C(/C(=C\c1ccc(O)c([N+](=O)[O-])c1)Sc1c(F)c(F)c(F)c(F)c1F)c1ccc(Br)cc1 | 10 | 10
COc1ccc(/C=C(\C(=O)c2ccc(Br)cc2)S(=O)(=O)Cc2ccc(F)cc2)cc1 | 25 | 25
CN(C)c1ccc(/C=C(\C(=O)c2ccc(C(=O)O)cc2)S(=O)(=O)Cc2ccc(Cl)cc2)cc1 | > 100 | > 100
COc1ccccc1/C=C(/SCc1ccc(Cl)c(Cl)c1)C(=O)c1ccc(Cl)cc1 | 10 | 10
Cc1ccc(S/C(=C/c2ccc(Cl)c(Cl)c2)C(=O)c2ccc(Br)cc2)cc1 | 50 | 50
O=C(/C(=C\c1c(O)cc(O)cc1O)Sc1ccc(Br)cc1)c1ccc(Cl)cc1 | 50 | 50
O=C(O)c1ccc(C(=O)/C(=C\c2ccc(Cl)c([N+](=O)[O-])c2)SCc2ccc(C(F)(F)F)cc2)cc1 | 1 | 1
COc1ccccc1/C=C(\C(=O)c1ccc(Br)cc1)S(=O)(=O)c1ccc(C)cc1 | 1 | 1
O=C(/C(=C\c1ccc(O)c([N+](=O)[O-])c1)SCc1ccc(Br)cc1)C1CCNC1 (stereo unspecified) | > 100 | > 100
O=C(/C(=C\c1ccc([N+](=O)[O-])c(O)c1)SCc1ccc(Br)cc1)c1cc(Cl)ccc1O | 10 | 10
COc1cc(OC)c(/C=C(/Sc2ccc(C)cc2)C(=O)c2ccc(Cl)cc2)c(OC)c1 | 25 | > 100
